MT1-MMP act inh: blockers of MT1-MMP proenzyme processing, primary screen, HT1080 RFP-PRO-GFP cells, GFP/RFP fluorescence | hit rate 0.061% among 360,000 | GFP/RFP ratio change, % at 20 µM | GFP/RFP ratio fluorescence, overnight; percent of plate control window, DMSO zero;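 active means GFP/RFP ratio change of at least 30% with cell ATP level not reduced by more than half and red fluorescence within 50% of control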
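Assay system: HT1080 cells carrying an RFP-PRO-GFP reporter | Dosing: Single dose of 20 µM compound, 1% DMSO final | Incubation: Cells overnight before dosing, compound overnight, 37 °C, 5% CO2 | Evaluation: GFP/RFP fluorescence ratio | Control set: DMSO and RFP-L50D-GFP cell wells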
NR2E3 ag-1: NR2E3 agonists in two-hybrid cells, primary screen, cell-based, luminescence, CHO-S, Gal4-NCOR/VP16-NR2E3; hit rate 0.35% among 360,000; Photoreceptor-specific nuclear receptor (Homo sapiens), Q9Y5X4; inhibition of corepressor binding, % at 3.98 µM; luciferase; AID 602229, 2012;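 active means inhibition above the mean of all tested compounds plus 3 SD, cut at about 70% in these data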;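 further: 0% = DMSO with NR2E3 transfected cells and 100% = cells lacking NR2E3 construct; higher means lower luciferase signal from less NR2E3 corepressor binding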
NR1D1 modulator: modulators of Rev-erb alpha DNA binding, primary screen, biochemical, FITC-DNA, fluorescence polarization, uHTS; Nuclear receptor subfamily 1 group D member 1 (Homo sapiens), P20393; Rev-erbα–FITC-DNA binding, 90 min; activity, % at 10 µM; hit rate 0.79% among 370,000;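 active means activity above about 14%, limit read from the data; passing the limit was not always enough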;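 further: 0% = DMSO wells with 35 nM protein and 100% = DMSO wells with 750 nM protein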
Target sequence (P20393 whole entry, looked up): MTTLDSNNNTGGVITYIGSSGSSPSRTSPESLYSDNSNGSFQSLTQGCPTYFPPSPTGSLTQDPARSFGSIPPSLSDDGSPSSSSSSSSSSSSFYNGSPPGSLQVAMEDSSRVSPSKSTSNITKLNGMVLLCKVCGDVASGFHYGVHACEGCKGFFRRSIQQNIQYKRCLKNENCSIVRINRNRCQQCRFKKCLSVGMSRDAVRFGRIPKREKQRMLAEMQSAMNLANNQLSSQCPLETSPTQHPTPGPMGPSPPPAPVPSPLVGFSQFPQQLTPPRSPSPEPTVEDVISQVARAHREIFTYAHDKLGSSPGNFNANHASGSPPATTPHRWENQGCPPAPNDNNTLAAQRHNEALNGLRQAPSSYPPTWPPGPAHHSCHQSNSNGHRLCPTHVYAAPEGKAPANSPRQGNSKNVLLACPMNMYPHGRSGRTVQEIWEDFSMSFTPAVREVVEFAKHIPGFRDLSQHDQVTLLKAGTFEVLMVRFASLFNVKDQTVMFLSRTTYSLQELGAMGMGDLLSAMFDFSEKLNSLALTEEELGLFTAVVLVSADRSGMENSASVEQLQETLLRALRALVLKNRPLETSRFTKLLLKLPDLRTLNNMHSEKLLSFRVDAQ
PG9 binder: binders of HIV-1 gp120 antibody PG9, primary screen, biochemical, TR-FRET; TR-FRET gp120-PG9 antibody binding; inhibition, % at 6.7 µM; hit rate 0.43% among 360,000; AID 624416, 2012; in the data active means inhibition above about 8.5%
SKN-1 block: suppressors of acrylamide-induced Pgst-4::GFP reporter in worms, primary screen, SKN-1 inhibitor project, whole organism, uHTS, GFP/RFP fluorescence ratio, strain VP596; C. elegans VP596 Pgst-4::GFP/RFP ratio, 24 h; inhibition, % at 21.8 µM; hit rate 0.49% among 360,000;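 active means interference check ratio from 0.5 to 1.5 plus GFP to RFP signal ratio inhibition reaching or exceeding a fixed threshold, cut at about 30% in these data, passing the limit was not always enough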
NR2E3 ag-2: inhibitors of NR2E3-RetCOR corepressor binding, primary screen, NR2E3 agonist project, biochemical, TR-FRET, GST-NR2E3, biotin-RetCOR | Photoreceptor-specific nuclear receptor (Homo sapiens), Q9Y5X4 | 1536-well | inhibition of corepressor binding, % at 4.78 µM | hit rate 0.12% among 320,000 | AID 2300, 2010;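 active means percent inhibition above the cutoff of mean plus 3 SD of all tested compounds, set per screening campaign, cut at about 20% in these data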;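 further: 0% = DMSO wells and 100% = biotin wells as full block of FRET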
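System: GST-tagged NR2E3 plus biotinylated RetCOR corepressor; Buffer or medium: pH 7.5 Tris-based buffer; Probe or stimulus: RetCOR corepressor, biotinylated, 7 nM; Doses: compound at 4.8 µM, single dose; Schedule: 5 h incubation at 4 °C; Technique: time-resolved FRET; Evaluation: percent inhibition of TR-FRET ratio; Replication: one well per compound, singlicate testing.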
NR1D1 mod conf: modulators of Rev-erb alpha DNA binding, confirmation, biochemical, FITC-DNA, fluorescence polarization, single point; shares compounds with NR1D1 modulator; 90 min; activation, % at 25 µM; hit rate 61% among 3,000;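 active means activation at or above a set limit, or at least 3 SD above the negative control mean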;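 further: 0% = 35 nM protein with DMSO and 100% = 750 nM protein high control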
RORg counter: modulation of RORgamma DNA binding, dose response, counter-screen for Rev-erb alpha modulator project, biochemical, fluorescence polarization, FITC-DNA | shares compounds with NR1D1 modulator | purified RORgamma protein-FITC-DNA binding | IC50, µM | hit rate 8% among 910 | AID 1259320, 2017;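 active means Compounds whose fitted half-maximal concentration for disrupting protein-DNA binding is below 10 micromolar; the record names Rev-erb in its text, so the target is in doubt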
* hit, by the source's call; i = inactive; . = not tested or not shown. Compounds with a hit are over-represented: about 1.9% of the library has one in this group of screens.

SMILES	MT1-MMP act inh	NR2E3 ag-1	NR1D1 modulator	PG9 binder	SKN-1 block	NR2E3 ag-2	NR1D1 mod conf	others
Cc1ccc(C(=O)CSc2ncnc3sc4c(c23)CCCC4)cc1	2	-22	34*	-1	3	0	18*
COc1ccc(CC(=O)Nc2cc(C)c3c(=O)oc4ccccc4c3n2)cc1	-4	-10	41*	0	0	0	32*	RORg counter=>40
COc1ccccc1Nc1nc2c(C)cccc2cc1C#N	-12	-8	12	0	-6	-1	.
Cc1sc2ncnc(SCC(=O)NC(C)(C)C)c2c1C	0	-3	1	1	8	4	.
Cc1ccc(-c2csc(NC(=O)c3ccccc3Cl)c2C(=O)O)cc1	-1	-19	-10	0	-7	3	.
Cc1ccc(-c2nn3c(C)nnc3s2)cc1NC(=O)c1ccc(-c2ccc(Cl)cc2Cl)o1	-4	-18	124*	1	24	-3	186*	RORg counter=i
COC(=O)[C@]12C[C@H](CC(=O)NCC34CC5CC(CC(C5)C3)C4)C(=O)N(Cc3cccc4ccccc34)C1=C[C@H](C(C)(C)C)O[C@@H]2C	.	.	-1	.	.	.	.
CC[C@@]1(O)C(=O)OCc2c1cc1n(c2=O)Cc2c-1nc1cc(F)c(C)c3c1c2[C@@H](N)CC3	.	.	-3	.	.	.	.
C=CC[C@]12C[C@@]3(O[C@H](c4ccccn4)N=C3C[C@H](c3ccc(OC)cc3)[C@H]1C)N(C1CCN(Cc3ccccc3)CC1)C2=O	.	.	8	-1	.	.	.
CC(=O)c1cc(NC(=O)c2cccc(C(F)(F)F)c2)c(=O)oc1/C=C/N(C)C	-8	-2	20*	-1	2	-1	14
CN(C)c1ccc(C=NN2C(=O)CSC2=S)c(Cl)c1	-19	3	22*	-2	11	.	-3
COc1ccc(NC(=O)C2CCN(S(=O)(=O)c3ccc(N4CCCC4=O)cc3)CC2)c(OC)c1	-3	11	-1	2	5	-1	.
CCOc1ccc(NC(=O)CNC(=O)c2nn(-c3ccc(OC)cc3)c(=O)c3ccccc23)cc1	3	6	32*	4	-6	5	11
COC(=O)C1=C(C)N(Cc2cccc(C(F)(F)F)c2)C(=NCc2cc(OC)c(OC)c(OC)c2)NC1CCc1ccccc1 (stereo unspecified)	.	.	11	2	.	.	.
CCNC(=O)NC(=O)C(C)OC(=O)c1oc2ccc(OC)cc2c1C (stereo unspecified)	4	4	23*	1	5	-2	12
Cc1cc(C)c(C#N)c(SCCS(=O)(=O)c2ccc(C(C)(C)C)cc2)n1	-4	-11	24*	-1	-32	2	12
CN(C)CCCN1CC(=O)N2CCc3ccc(Br)cc3C2CC1=O (stereo unspecified)	.	.	-2	0	.	.	.
O=C(OCCN1CCN(C2CN(Cc3cn(Cc4ccccc4Cl)nn3)S(=O)(=O)C2)CC1)c1cccs1 (stereo unspecified)	.	.	2	.	.	.	.
CC1(C(=O)NS(=O)(=O)c2cccc(Cl)c2)CCN1C(=O)CC1CC1 (stereo unspecified)	-1	4	-3	0	9	.	.
O=S(=O)(c1ccccc1)N1CCCc2nc(-c3ccc(Br)cc3)ccc21	.	.	-2	3	.	.	.
COc1ccc(C2CC(c3cccs3)=NN2C(=O)CSC2=NCCS2)cc1 (stereo unspecified)	-5	-59	14*	-3	7	0	2
COC(=O)c1ccc2nc(-c3ccc(F)cc3)c(Cc3ccccc3C(F)(F)F)n2c1	-4	-3	21*	0	18	.	-5
COc1ccc2[nH]c(C(=O)Nc3ccc(C)c(F)c3)cc2c1	0	-95	49*	0	2	4	44*	RORg counter=1.5*
CCOCCCNc1nc2c(C)cccn2c(=O)c1/C=C1\SC(=S)N(C(C)CC)C1=O (stereo unspecified)	-34	11	23*	-3	76	-1	16
CC(C)C[C@H]1COc2cccc(N3CCCC3)c2S(=O)(=O)N1	.	.	3	0	.	.	.
SMILES	MT1-MMP act inh	NR2E3 ag-1	NR1D1 modulator	PG9 binder	SKN-1 block	NR2E3 ag-2	NR1D1 mod conf	others
CCCCn1c(SCC(=O)Nc2cc(C)on2)nc2ccsc2c1=O	-1	8	45*	-3	10	1	27*
COc1ccc(/C=C/C(=O)c2ccc3c(c2)OCO3)cc1OC	2	-10	-8	-2	8	1	.
COc1ccc2[nH]c(=O)c(CN(C)C(=O)c3cccs3)cc2c1	1	-34	6	1	-12	1	.
Nc1[nH]c(C(=O)c2ccccc2)c(-c2ccc3ccccc3c2)c1C(=O)NCc1cccc2ccccc12	.	.	9	-1	.	.	.
Nc1[nH]c(C(=O)c2ccc(Br)cc2)c(-c2ccccn2)c1C(=O)NCCc1c[nH]c2ccccc12	.	.	-6	0	.	.	.
O=C(Nc1ccccc1Oc1ccccc1)NC1CCCCN(Cc2cccc(Cl)c2)C1=O (stereo unspecified)	.	.	-1	.	.	.	.
CS(=O)(=O)NNC(=O)C1Cc2c(ccc3ccccc23)O1 (stereo unspecified)	2	-13	-4	-1	11	-4	.
NS(=O)(=O)c1ccc(CCNC(=O)c2cc3ccccc3s2)cc1	-8	7	23*	-1	18	-1	6
COc1ccc2cc(CCN3C(=O)c4ccccc4C3=O)c(=O)[nH]c2c1	7	-3	28*	1	-8	2	20*
O=C(Nc1cccc(Cl)c1)NN(c1ccccc1)C1CCS(=O)(=O)C1 (stereo unspecified)	.	.	-3	1	.	.	.
Clc1ccc(Nc2nc3ccccc3n3nnnc23)cc1	1	-27	33*	-3	16	-2	18*
Cc1cc(NC(=O)CSc2nc3cc(C)c(C)cc3cc2C)no1	-1	-4	85*	-2	2	0	48*	RORg counter=>40
CCn1ccnc1[C@@H]1C[C@H]2CN(Cc3ccccc3OC)C(=O)[C@]23CCCN13	1	-16	25*	0	6	0	1
O=C(NCCCc1ccccc1)OC1CC2CC1[C@H]1CCCCN1[C@H]2Cc1ccccc1 (stereo partly specified)	.	.	-2	.	.	.	.
